Data reported in the EternaBench riboswitch data.

Test system: MS2 coat protein
Assay: apparent Kd, MS2 coat protein; higher = weaker binding; RNA-MaP array; FMN 200 µM where present
Procedure, shortened: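 Stalled E. coli RNA polymerase produced the designs on Illumina sequencing-chip clusters. SNAP-549-labelled MS2 coat protein was added from 0.7 or 1.5 nM, doubling to 3 µM, without and then with constant ligand, in 100 mM Tris-HCl pH 7.5, 80 mM KCl, 4 mM MgCl2, BSA, DTT, yeast tRNA and Tween-20. The apparent Kd is the median of filtered per-cluster fits of green signal normalised to red-channel RNA signal and control-cluster median Fmax.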

[1] = designed as: OFF switch for flavin mononucleotide, no ligand
[2] = ligand present: flavin mononucleotide, designed as: OFF switch for flavin mononucleotide
[3] = ligand present: flavin mononucleotide, designed as: ON switch for flavin mononucleotide
[4] = designed as: ON switch for flavin mononucleotide, no ligand

Sequence | apparent Kd [1] [nM] | apparent Kd [2] [nM] | apparent Kd [3] [nM] | apparent Kd [4] [nM]
ACCUCACAUGAGGAUCACCCAUGUCAGGAUAUCUGAUGUAGUCGCGUUCCCGACGCUAAGAGAAGGGACGUUGA | 40.4 | 35.1 | – | –
ACGACGAAAGUCGAACGAUGAUCGAGAAGGACAUGAGGAUCACCCAUGUCUGCUGUAACAGCCAUGUAGGAUAUCGAUCAUCGA | 3.62 | 4.13 | – | –
ACGACGAAAGUCGAACGAUGUAGCAGAAGGACAUGAGGAUCACCCAUGUCAGCUGUAACAGCCAUGUAGGAUAUGCUACAUCGA | 4.35 | 5.67 | – | –
ACGUAUAGAGGAUAUACAGAAUAUUACAUGAGGAUCACCCAUGUUCUUCAAUGUAUAUUUGUAGAAGGCUAAUGAA | 60.7 | 281 | – | –
ACGUAUCAUGUCAGGAUAUAGCUAGCUACGGCUAGCUAGAAGGGACAUGAGGAUCACCCAUGUCAAAGAUACGU | 14 | 19 | – | –
ACGUUAAAAGGAUAUACAUGAGGAUCACCCAUGUUGUUCGAACCGGUAAACCCUCUAUGUAGAAGGUUUGGCGC | 16 | 17.9 | – | –
ACGUUUUAUGCAGGAUAUUGACAUAUAUUUAAACAAGAAGGGCAUUACAUGAGGAUCACCCAUGUUAUCAUGGUAUUUAAGUUC | 64.1 | 63.2 | – | –
ACGUUUUUUGAGGAUAUGCGAUAGUUUUAUAUCGUAGAAGGCGAUACAUGAGGAUCACCCAUGUUUAUGGGCAU | 167 | 197 | – | –
ACUAGAUGAGGAUAUGCAUAUUUUCGUGUUCUUCUAGAUUAACAUGAGGAUCACCCAUGUAGAAGGCGUCAUUA | 16.5 | 20.3 | – | –
ACUAUACGAGGAUAUACUGACGGGCCUCAGGCGUCCAUGAGACAUGAGGAUCACCCAUGUAGAAGGCGUAUACU | 174 | 52 | – | –
ACUAUACGAGGAUAUGCUGUCAGUACUCAGAGGUUAGUGUGACAUGAGGAUCACCCAUGUAGAAGGCGUUUACU | 40.8 | 34 | – | –
ACUGAUCAUGAGGAUAUGCGCCAGAACGCCGGCGUAGAAGGCGUGACAUGAGGAUCACCCAUGUCAGUUCGCGA | 59.2 | 60.3 | – | –
ACUGGUCGAGGAUAUACAUUCGUGCUUCGGCACGUAAGAUCACAUGAGGAUCACCCAUGUAGAAGGCGACCAGU | 104 | 732 | – | –
ACUGUCCGAGAGAAGGGAACAUGAGGAUCACCCAUGUUACCUCACCCGGUGACGGAACUCCAAGUUCAGGAUAUCUCGAGCGGU | 7.09 | 12.6 | – | –
ACUGUGUGAGGAUAUCUACGCCAUGUCUUUGACAUGGCGCAAGAGAAGGCACAUGAGGAUCACCCAUGUACUUC | 18.4 | 39.2 | – | –
ACUUAAAUACCCAAAAGUCGGGCGGAGGAUAUGGAGCUUCCACCACAUGAGGAUCACCCAUGUCUUCAGAAGGCCGCCCUUGGA | – | – | 11.2 | –
ACUUAUUGAGGAUAUACAGAAAAUUACAUGAGGAUCACCCAUGUUCUUCAAUGUAUAUAUGUAGAAGGCAGAAUAG | 14.4 | 27.6 | – | –
ACUUGCUUGCAGAAGGGUGACAUGAGGAUCACCCAUGUAGCGUGCCGGCGUAAAGUCAGCGCGCCACAGGAUAUGCAGGCCUCG | – | – | 44 | 65.8
ACUUGUAAGUAGAAGGCAGUCAUUAUAUUAAUCAUGUAGACAUGAGGAUCACCCAUGUAGAGUACUGAGGAUAUACAUCGAUAG | 12.5 | 9.85 | – | –

Sequence | apparent Kd [1] [nM] | apparent Kd [2] [nM] | apparent Kd [3] [nM] | apparent Kd [4] [nM]
ACUUUUUAUGGACAUGAGGAUCACCCAUGUGCCUUGGGCCUCAAGGAUAUAGUAAUUGUCGUGUACUAGAAGGUGAAGCCAUUA | – | – | 27.9 | 77.2
AGAAAACAUGAGGAUCACCCAUGUAGAAAUAUGGGAGGAUAUACAAAGACGAAAGUCAGAGUAGAAGGCCUAAAAA | – | – | 17.6 | 65.2
AGAAAAGCAGGAUAUAUCCGGGAUAACAUGAGGAUCACCCAUGUGACCGCUUGAUAUCCUAUAGAAGGGCUUAAGA | 24.4 | 51.2 | – | –
AGAAACCAAGGAUAUACAUGAGGAUCACCCAUGUUAGCGUGCAUGCCCUGCCUCAGCUGUAGAAGGUGGACGCC | 25.9 | 28.8 | – | –
AGAAACUACGAGAAGGACAUGAGAACCUUCAUUUACAUGAGGAUCACCCAUGUAGGAUAUCGUAGUUUCAGGAUCGUGAGAUCA | 45.6 | 232 | – | –
AGAAAUAAAAGAGAGGAUAUCCAAAAGAAAACAUGAGGAUCACCCAUGUAAAAGAAAAUAAAAUGGGAGAAGGCUCAAAAUAAAGA | – | – | 22.6 | 115
AGAAGACAUGAGGAUCACCCAUGUAAGGAUAUUGGAGGUUAGGGAUGCUGGAGUUGGACAAGAAGGUACAGGUG | 52.8 | 50.9 | – | –
AGAAGGCUACAGAAGGGACACACACGGUGGGAGUCAGGAUAUGUAGAGAAAACGUUACAUGAGGAUCACCCAUGUAGACCUUCC | – | – | 16.8 | 73.9
AGACCCUGAACGAAAUCAUACAGUCAGGAUAUACAUGAGGAUCACCCAUGUGCGUACCAACUCGUGUAGAAGGGACUUUCAGGG | 12.3 | 30.2 | – | –
AGACUGCGUAGAAUUAGCAGCUGACAGGAUAUGACAUGAGGAUCACCCAUGUGAAAUAAGAAGAGUCAGAAGGGUCACGACACA | 11.3 | 9.89 | – | –
AGAGGUCUCUGUGAUAACGGUACGAAGGAUAUGCAUGGAUGGGCCGAGACAUGAGGAUCACCCAUGUAGAAGGUCGAUGCGCGU | 51 | 65.7 | – | –
AGAUAACACCAGAAGGACAUGAGGAUCACCCAUGUAGGAUAUGGGCAUCACUCGAGAAAGAUACGACCAAAGGGACACGCGGUC | – | – | 9.97 | 124
AGAUAACAUAGUUAUCCGUAACGGACAUGAGGAUCACCCAUGUAGGAUAUGUUACUCAACGAGUAACAGAAGGACAUGAGUCUU | 17.3 | 102 | – | –
AGAUACUACGAGAAGGACAUGAGGAUCACCCAUGUAACCAGUAUCUGGAAUGUAGGAUAUCGUAGUAUCAGGAUCGUGAGAUCA | 9.91 | 32.9 | – | –
AGAUAGUCAGGAUAUACGUGGAUGGAACACUUAUUUCCACUACAUGAGGAUCACCCAUGUAGAAGGGACUAUCA | 17.8 | 17.8 | – | –
AGAUAUAACUCAGGAUAUCAGCAUGGGUAGAUUACAUGAGGAUCACCCAUGUGCAUGUCCCGGCAUGAGAAGGGAGUAACGCAA | – | – | 27.4 | 81.8
AGAUAUAUACAUGAGGAUCACCCAUGUUAAUAGGUGUUUGUCAGAAGGCAUUAUGAGAGAAUUAAUGAGGAUAUGAAGUAUCAU | – | – | 23 | 37.3
AGAUCCUGAGUCAGGAUAUAGAGACGGUAGUCGGGCUAGAAGGGACAUGAGGAUCACCCAUGUGGGUUCUUGCC | 10.7 | 13.1 | – | –
AGAUGACAAAGUCAUCUCUGGCAGACAUGAGGAUCACCCAUGUAGGAUAUACUACUCAAAGAGUAGUAGAAGGACAUGUGUCUU | 35.9 | 99.4 | – | –

Sequence | apparent Kd [1] [nM] | apparent Kd [2] [nM] | apparent Kd [3] [nM] | apparent Kd [4] [nM]
AGAUGACAAUGUCAUCUUCAACGGACAUGAGGAUCACCCAUGUAGGAUAUGCUACUCAAAGAGUAGCAGAAGGACAUGUGUCUU | 23.1 | 85.2 | – | –
AGAUGGCGAGGAUAUACAUGAGGAUCACCCAUGUGAAGAUAAAUAGUGAGGAAGAAAAGUAGAAGGCGCUGUCA | 77.5 | 447 | – | –
AGAUUUGUACAUGAGGAUCACCCAUGUUAAUAGGUGGUUGUCAGAAGGCAUUAAUAGAGUUUUAAUGAGGAUAUGAAUUUACAA | – | – | 803 | 1030
AGAUUUGUACAUGAGGAUCACCCAUGUUAAUAGGUGGUUGUCAGAAGGCAUUAUUAGAGUUUUAAUGAGGAUAUGAAUUUACAA | – | – | 541 | –
AGCACGAAAGUGCAACGAUGUACGAGAAGGACAUGAGGAUCACCCAUGUUGCUGUAACUGCUUAUGUAGGAUAUCGUACAUCGA | – | 7.01 | – | –
AGCACGAAAGUGCAACGAUGUAGCAGAAGGACAUGAGGAUCACCCAUGUAACGAGUAACUCGAAUGUAGGAUAUGCUACAUCGA | 25 | 157 | – | –
AGCAGACGAGGAUAUGAUAAAGAUCACAUGAGGAUCACCCAUGUAGCGUCGAUAGACGCAUCAGAAGGCGUCUGCU | 16.1 | 16.5 | – | –
AGCAUGCAGUAGGAUAUCGAUCCACAAUAUGAACGAGAAGGACUGACAUGAGGAUCACCCAUGUGCGUCCUAGG | 16.7 | 16.6 | – | –
AGCAUGCUAGGAUAUACGGGACAUUAGGGUUUGUCGUGUGGACAUGAGGAUCACCCAUGUAGAAGGAGCGUGCA | 54.4 | 228 | – | –
AGCAUGGUAGGAUAUACGGAACAUUAGGGUUUGUUGUGUGGACAUGAGGAUCACCCAUGUAGAAGGGCCGUGCA | 34 | 80.4 | – | –
AGCAUGUGAGGAUAUGCGGACUCCGGUAAAUCUGGAAUCCAGUAGAAGGCACAUGAGGAUCACCCAUGUGAUAA | 68.2 | 55.9 | – | –
AGCCACAGUUCAGGAUAUGCGGGCCGACUGGUAGCAGAAGGGAACAUGAGGAUCACCCAUGUAGGUCAUACGGGCUACGUCGAA | 11.6 | 45.6 | – | –
AGCCGAGUAGGAUAUGCAUACUUACAGGAAAGCUGUAUGGUACAUGAGGAUCACCCAUGUAGAAGGGCUCUGAA | 25 | 21.2 | – | –
AGCCUACAUGAGGAUCACCCAUGUCAGGAUAUCUCGCAACGUGUCAAGUUCACGUCGCAGAGAAGGGACUCGGG | 55.7 | 54 | – | –
AGCCUACAUGAGGAUCACCCAUGUCAGGAUAUCUCGCGACGUGUCGGGUUCACGUUGCAGAGAAGGGACUCGGG | 50.7 | 67.3 | – | –
AGCCUAGCAGGAUAUGCCCGGGAUAACAUGAGGAUCACCCAUGUGACUGAUUGAUAUCCUGCAGAAGGGCUAGGGA | 24.4 | 122 | – | –
AGCGAACAGGCUAACAUGAGGAUCACCCAUGUGGACUCAUGGUAGGAUAUCGGGAAGGAGGAAACCGAGAAGGGCCGGUGAGCC | – | – | 229 | 440
AGCGGCGCGGACCACCGCAAAACCAGAAGGACAUGAGGAUCACCCAUGUAACAAAACAGGGCGGUGUAGGAUAUGGCAGACCCA | 10.8 | 9.16 | – | –
